Results taken from publication PMC6543826 (Bioorganic chemistry, 2018).
Where two headings read alike, the source gives them in different places.

How the values were obtained:
COLO 205 = experiment: NCI-60 SRB screen, Colon cancer; assay type: cell-based
Procedure, shortened: (§1)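 Five-dose NCI-60 protocol (DTP, NCI). Absorbance was read at time zero (Tz), for untreated control (C) and at five compound levels (Ti), with SRB protein-stain end point read spectrophotometrically. GI50 from [(Ti−Tz)/(C−Tz)]×100 = 50; TGI from Ti = Tz; LC50 from [(Ti−Tz)/Tz]×100 = −50. A parameter not reached is given as greater than the highest concentration tested.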

UACC-257 = experiment: NCI-60 SRB screen, Melanoma; assay type: cell-based
Procedure, shortened: as §1

NCI/ADR-RES = experiment: NCI-60 SRB screen, Ovarian cancer; assay type: cell-based
Procedure, shortened: as §1

786–0 = experiment: NCI-60 SRB screen, Renal cancer; assay type: cell-based
Procedure, shortened: as §1

TK-10 = experiment: NCI-60 SRB screen, Renal cancer; assay type: cell-based
Procedure, shortened: as §1

MDA-MB-231/ATCC = experiment: NCI-60 SRB screen, Breast cancer; assay type: cell-based
Procedure, shortened: as §1

HS 578 T = experiment: NCI-60 SRB screen, Breast cancer; assay type: cell-based
Procedure, shortened: as §1

[1] = system: ERK substrates (p90RSK and ELK) phosphorylation in A375 cells; experiment: western blotting of MAPK pathway phosphorylation in A375 cells after EGF; assay type: cell-based, human; conditions: for phosphorylation of ERK substrates (p90RSK and ELK), in words: A375, 0.5–25 μM, EGF stimulation; for concentration enough to inhibit ELK phosphorylation / concentration enough to inhibit p-90RSK phosphorylation: A375, 12 h, then EGF 100 nM; for effect on ERK or MKK½ phosphorylation or the JNK pathway: A375, EGF stimulation
Procedure, shortened: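 A375 cells (1,000,000 per well) were seeded 24 h, then treated with DMSO or test compound (0.5–25 μM) in serum-free medium for 4 or 12 h. Cells were stimulated with 100 nM EGF for 10–15 min, lysed, and 60 μg lysate was blotted. Probes: phospho-p90RSK (Thr573), RSK, phospho-Elk-1 (Ser383), phospho- and total ERK1/2, phospho-JNK (Thr183/Tyr185). Done twice.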

[2] = system: NCI-60 panel of tumor cell lines; experiment: cells; conditions: Homo sapiens
ERK2 = ERK2 (Rattus norvegicus, UniProt P63086); experiment: steady-state kinetic experiments, ERK2 with varied Mg-ATP; assay type: biochemical; conditions: versus ATP, double reciprocal plot
Procedure, shortened: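 Activated rat ERK2 was run in the radiometric kinase buffer with 50 μM His-Ets-1. Mg-ATP was varied (10–2000 μM) at several fixed test compound concentrations (0–54 μM). Initial rates were taken from product-versus-time plots. Mechanism was assessed from a double-reciprocal plot of 1/V0 versus 1/[Mg-ATP].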

ERK2, sequence (P63086 whole entry): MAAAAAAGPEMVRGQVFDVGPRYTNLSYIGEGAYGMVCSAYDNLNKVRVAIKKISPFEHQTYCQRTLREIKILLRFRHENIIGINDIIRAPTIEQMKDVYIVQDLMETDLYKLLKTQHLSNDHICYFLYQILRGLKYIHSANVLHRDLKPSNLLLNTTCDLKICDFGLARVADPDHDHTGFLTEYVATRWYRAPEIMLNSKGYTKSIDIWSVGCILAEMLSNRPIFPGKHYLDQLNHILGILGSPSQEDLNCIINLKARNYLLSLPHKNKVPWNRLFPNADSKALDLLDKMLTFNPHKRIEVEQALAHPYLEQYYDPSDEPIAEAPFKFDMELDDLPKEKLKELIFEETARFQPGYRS

O=C1c2ccccc2C(=O)c2c1oc1c2c(=O)[nH]c2ccc(Cl)cc21 [3b, 2-Chloronaphtho[2′,3′:4,5]furo[3,2-c]quinoline-6,7,12(5H)-trione]
TGI (COLO 205; COLO 205, five-dose): 27.54 µM | GI50 (COLO 205; Homo sapiens, COLO 205): 10.5 µM | CC50 (COLO 205; Homo sapiens, COLO 205, read-out: LC50): 72.4 µM | GI50 (UACC-257; Homo sapiens, UACC-257): 1.32 µM | CC50 (UACC-257; Homo sapiens, UACC-257, read-out: LC50): 8.51 µM | TGI (UACC-257; UACC-257, five-dose): 3.39 µM | GI50 (NCI/ADR-RES; Homo sapiens): 0.35 µM | CC50 (NCI/ADR-RES; Homo sapiens, read-out: LC50): 34.7 µM | TGI (NCI/ADR-RES; five-dose): 1.78 µM | TGI (786–0; 786–0, five-dose): 0.54 µM | GI50 (786–0; Homo sapiens, 786-0): 0.22 µM | CC50 (786–0; Homo sapiens, 786-0, read-out: LC50): 2.45 µM | GI50 (TK-10; Homo sapiens, TK-10): 0.38 µM | CC50 (TK-10; Homo sapiens, TK-10, read-out: LC50): 6.03 µM | TGI (TK-10; TK-10, five-dose): 1.10 µM | GI50 (MDA-MB-231/ATCC; Homo sapiens, MDA-MB-231): 0.17 µM | CC50 (MDA-MB-231/ATCC; Homo sapiens, MDA-MB-231, read-out: LC50): 2.82 µM | TGI (MDA-MB-231/ATCC; MDA-MB-231/ATCC, five-dose): 0.51 µM | TGI (HS 578 T; HS 578 T, five-dose): 1.38 µM | GI50 (HS 578 T; Homo sapiens, Hs-578T): 0.26 µM | CC50 (HS 578 T; Homo sapiens, Hs-578T, read-out: LC50): > 100 µM | phosphorylation of ERK substrates (p90RSK and ELK), in words [1]: dose-dependent inhibition | concentration enough to inhibit ELK phosphorylation [1]: 10 µM | concentration enough to inhibit p-90RSK phosphorylation [1]: 25 µM | effect on ERK or MKK½ phosphorylation or the JNK pathway [1]: no effect | GI50 ([2]; read-out: GI50, average across all cell lines tested): 0.24 µM | GI50 ([2]; read-out: GI50 values, range over all cell lines): 0.14 to 10.5 µM | CC50 ([2]; read-out: LC50, average): 7.58 µM

O=C1C(Cl)=C(c2c(O)c3c(=O)n(-c4ccccc4)c4ccccc4c3oc2=O)C(=O)c2ccccc21 [compound 6, 3-(3-Chloro-1,4-dioxo-1,4-dihydronaphthalen-2-yl)-4-hydroxy-6-phenyl-2H-pyrano[3,2-c]quinoline-2,5(6H)-dione]
mechanism of ERK2 inhibition (ERK2): competitive inhibition | phosphorylation of ERK substrates (p90RSK and ELK), in words [1]: dose-dependent inhibition | concentration enough to inhibit ELK phosphorylation [1]: 2.5 µM | concentration enough to inhibit p-90RSK phosphorylation [1]: 10 µM | effect on ERK or MKK½ phosphorylation or the JNK pathway [1]: no effect
